PubChem BioAssay
Inconclusive results are not listed.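 The calls were made as follows, unless noted: active = viability increase at or above a cutoff of the median across tested compounds plus 3 SD (cut at about 8.5% in these data, passing the limit was not always enough); inconclusive = some gains above the cutoff, reason not given; inactive = the rest.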

What was measured:
[1] = OD615 S. cerevisiae growth inhibition, permissive medium, pilot counter-assay, permissive growth control for S. cerevisiae lifespan shortening project (AID 705;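 active = growth inhibition above 25% in both replicates, a cutoff set 3 SD above the mean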); details: OD615, 24 h, at 10 µM, stronger effect = higher value
How it was run: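 System: S. cerevisiae with engineered DeaD lifespan system. Medium: SC raffinose/galactose permissive medium. Doses: single compound dose of 10 µM, 0.25% DMSO final. Schedule: 24 h exposure, 30 °C. Measured by: OD615 turbidity read. Read-out: growth inhibition.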

[2] = Restrictive medium S. cerevisiae growth inhibition, OD615, pilot screen of yeast lifespan reduction project, restrictive growth control (AID 706;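 active = growth inhibition above a set limit, 3 SD over mean compound inhibition, in both replicates, cut at about 43% in these data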;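 also: modified DeaD lifespan yeast strain shifted to restrictive glucose medium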); details: OD615, 48 h, at 10 µM, stronger effect = higher value
How it was run: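 Assay system – genetically modified Saccharomyces cerevisiae, DeaD replicative lifespan assay strain · Medium – CSMM-D glucose medium · Doses – 10 µM compound, 0.25% DMSO · Times – 4 h pre-incubation, 48 h exposure at 30 °C · Signal – optical density at 615 nm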

[3] = viability gain of MRP-1-high H69AR cells under doxorubicin, pilot screen, MRP-1 activator project, CellTiter-Glo, duplicate (AID 807); details: H69AR viability with doxorubicin, CellTiter-Glo luminescence; at 10 µM; stronger effect = higher value;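 also: compound pretreatment 18-22 h then 72 h combined with doxorubicin; 0% = doxorubicin alone and 100% = vehicle without doxorubicin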
[4] = growth suppression of PTEN-deleted HCT116, pilot screen, cell-based, HCT116 clonal line, CellTiter-Glo (AID 824;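 active = viability at or below 27.92% in each of two runs, the all-compound median minus 4 SD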;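 also: 0% = 20 µM Hyamine control and 100% = vehicle cell control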); details: 60 h, at 10 µM, stronger effect = lower value
[5] = inhibitors of the yeast RAM network, pilot screen, dse1pr::URA3 reporter, 5-FOA selection (AID 869;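 active = inhibition over a set limit, the all-compound mean plus 3 SD, in both replicate runs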;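 also: 0% = DMSO wells with no growth and 100% = 10 µM 1-NA-PP1 with full growth; RAM network block rescues cells from 5-FOA so hits raise OD615 growth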); details: S. cerevisiae dse1pr::URA3 5-FOA growth, OD615, 2 d; at 10 µM; stronger effect = higher value; strain carries analog-sensitive mutant Cbk1 kinase
[6] = growth suppression of beta-catenin knockout HCT116, pilot screen, human colon tumor cells (AID 823;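 active = cell viability at or below a set limit in both duplicate runs, the limit being the all-compound median minus 4 SD, cut at about 23% in these data, passing the limit was not always enough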;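 also: 0% = wells killed by 20 µM Hyamine and 100% = untreated DMSO cell wells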); details: CellTiter-Glo, 60 h, at 10 µM, stronger effect = lower value

CCN(CC)S(=O)(=O)c1cc(-c2nnc(-c3ccc(Br)cc3)o2)ccc1Cl
inactive: growth inhibition [1] -10.3% | growth inhibition [2] -14.6% | viability increase [3] 1.36% | viability [4] 41.7% | inhibition [5] 2.41%

Brc1ccc(-c2nnc3ccc(N4CCN(c5ccccc5)CC4)nn23)cc1
inactive: growth inhibition [1] 7.94% | growth inhibition [2] -10.7% | viability increase [3] -5.11% | viability [6] 82.8% | viability [4] 75.5% | inhibition [5] 2.52%

COC(=O)CNc1c(-c2ccccn2)nc2ccc(Br)cn12
inactive: growth inhibition [1] -20.4% | growth inhibition [2] 10.8% | viability increase [3] -2.57% | viability [6] 89.2% | inhibition [5] 0.175%
